Assays:
Type in all cases: functional, cell-based
G-361 = assay: Cytotoxicity against human G361 cells after 72 hrs by calcein acetoxymethyl assay
Method in brief: (§1)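 Tumour cells kept in DMEM at 37 °C, 5% CO₂, 100% humidity; seeded at about 1.25 × 10⁵ cells/ml and preincubated 12 h. Compounds added at 0.5–50 μM (0.5–200 μM for FeCl₃·6H₂O) for 72 h. Live cells then stained 1 h with calcein AM and fluorescence read at 485/538 nm. IC₅₀ estimated as concentration lethal to 50% of cells; mean of three values.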

HOS = assay: Cytotoxicity against human HOS cells after 72 hrs by calcein acetoxymethyl assay; method in brief: as §1
MCF7 = assay: Cytotoxicity against human MCF7 cells after 72 hrs by calcein acetoxymethyl assay; method in brief: as §1
K562 = assay: Cytotoxicity against human K562 cells after 72 hrs by calcein acetoxymethyl assay; method in brief: as §1

| Compound | IC50 (G-361; Homo sapiens, G-361, 72 h) [µM] | IC50 (HOS; Homo sapiens, HOS, 72 h) [µM] | IC50 (MCF7; Homo sapiens, MCF7, 72 h) [µM] | IC50 (K562; Homo sapiens, K562, 72 h) [µM] | IC50 (G-361; g-361) [µM] | IC50 (HOS; hos) [µM] | IC50 (MCF7; mcf7) [µM] | IC50 (K562; k562) [µM] |
| --- | --- | --- | --- | --- | --- | --- | --- | --- |
| OC[C@@H]1O[C@H](n2cnc3c(NCc4ccc(OC(F)(F)F)cc4)ncnc32)[C@@H](O)[C@H]1O | > 50 | > 50 | > 50 | > 50 |  |  |  |  |
| FeCl3.6H2O |  |  |  |  | > 200 | > 200 | > 200 | > 200 |
| OC[C@@H]1O[C@H](n2cnc3c(NCc4ccc(F)cc4)ncnc32)[C@@H](O)[C@H]1O | > 50 | > 50 | > 50 | > 50 |  |  |  |  |

— ChEMBL document CHEMBL1151795, “Novel iron complexes bearing N6-substituted adenosine derivatives: synthesis, magnetic, 57Fe Mössbauer, DFT, and in vitro cytotoxicity studies” (Bioorg Med Chem, 2008)
